Experimental data taken from ChEMBL document CHEMBL4017515 (J Med Chem, 2017).

Experiments:
[1] = Aqueous solubility of compound; type: physicochemical
[2] = system: Staphylococcus aureus; assay: Growth inhibition of Staphylococcus aureus Newman at 0.2 mM measured after overnight incubation; conditions: 200 µM
[3] = system: Staphylococcus aureus; assay: Growth inhibition of Staphylococcus aureus USA400 MW2 at 0.2 mM measured after overnight incubation; conditions: 200 µM
[4] = system: Staphylococcus aureus; assay: Growth inhibition of Staphylococcus aureus USA300 LAC at 0.2 mM measured after overnight incubation; conditions: 200 µM
[5] = system: Staphylococcus aureus; assay: Growth inhibition of Staphylococcus aureus Mu50 at 0.2 mM measured after overnight incubation; conditions: 200 µM
[6] = Tmax in Sprague-Dawley rat at 5 mg/kg, iv after 24 hrs by LC/MS/MS analysis; type: ADME, organism-based; conditions: in vivo
In short: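 Male SD rats (230-260 g), six in total across routes. Single intravenous dose of 5 mg/kg in 10% castor oil/water. Blood sampled at various time points over 24 h. Compound concentration in blood quantified by LC-MS/MS.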

[7] = Half life in Sprague-Dawley rat at 5 mg/kg, iv after 24 hrs by LC/MS/MS analysis; type: ADME, organism-based; conditions: in vivo
In short: (§1)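 Male SD rats (230-260 g), six in total; compound in 10% castor oil/water given once IV at 5 mg/kg or PO at 10 mg/kg. Blood sampled at various time points over 24 h, and drug concentration measured by LC-MS/MS.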

[8] = Half life in Sprague-Dawley rat at 10 mg/kg, po after 24 hrs by LC/MS/MS analysis; type: ADME, organism-based; conditions: in vivo; in short: as §1
[9] = Tmax in Sprague-Dawley rat at 10 mg/kg, po after 24 hrs by LC/MS/MS analysis; type: ADME, organism-based; conditions: in vivo
In short: (§2)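 Male SD rats (230-260 g), six in total across routes. Compound dissolved in 10% castor oil/water, given orally at 10 mg/kg, with an IV arm at 5 mg/kg for comparison. Blood sampled at various time points over 24 h. Blood concentrations measured by LC-MS/MS.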

[10] = Cmax in Sprague-Dawley rat at 5 mg/kg, iv after 24 hrs by LC/MS/MS analysis; type: ADME, organism-based; parameters: dose 5 mg/kg, route intravenous; conditions: in vivo; in short: as §1
[11] = Cmax in Sprague-Dawley rat at 10 mg/kg, po after 24 hrs by LC/MS/MS analysis; type: ADME, organism-based; parameters: dose 10 mg/kg, route oral; conditions: in vivo; in short: as §1
[12] = AUC (0 to t) in Sprague-Dawley rat at 5 mg/kg, iv after 24 hrs by LC/MS/MS analysis; type: ADME, organism-based; parameters: dose 5 mg/kg, time < 24 hr, route intravenous; conditions: in vivo; in short: as §1
[13] = AUC (0 to t) in Sprague-Dawley rat at 10 mg/kg, po after 24 hrs by LC/MS/MS analysis; type: ADME, organism-based; parameters: dose 10 mg/kg, time < 24 hr, route oral; conditions: in vivo; in short: as §1
[14] = AUC (0 to infinity) in Sprague-Dawley rat at 5 mg/kg, iv after 24 hrs by LC/MS/MS analysis; type: ADME, organism-based; parameters: dose 5 mg/kg, time infinity, route intravenous; conditions: in vivo; in short: as §1
[15] = AUC (0 to infinity) in Sprague-Dawley rat at 10 mg/kg, po after 24 hrs by LC/MS/MS analysis; type: ADME, organism-based; parameters: dose 10 mg/kg, time infinity, route oral; conditions: in vivo; in short: as §1
[16] = Mean residence time (0 to t) in Sprague-Dawley rat at 5 mg/kg, iv after 24 hrs by LC/MS/MS analysis; type: ADME, organism-based; conditions: in vivo; in short: as §1
[17] = Mean residence time (0 to t) in Sprague-Dawley rat at 10 mg/kg, po after 24 hrs by LC/MS/MS analysis; type: ADME, organism-based; conditions: in vivo; in short: as §1
[18] = Mean residence time (0 to infinity) in Sprague-Dawley rat at 5 mg/kg, iv after 24 hrs by LC/MS/MS analysis; type: ADME, organism-based; conditions: in vivo; in short: as §1
[19] = Mean residence time (0 to infinity) in Sprague-Dawley rat at 10 mg/kg, po after 24 hrs by LC/MS/MS analysis; type: ADME, organism-based; conditions: in vivo; in short: as §1
[20] = Oral bioavailability in Sprague-Dawley rat at 10 mg/kg after 24 hrs by LC/MS/MS analysis; type: ADME, organism-based; conditions: in vivo; in short: as §2
[21] = system: Staphylococcus aureus LAC; assay: Inhibition of CrtN in Staphylococcus aureus USA300 LAC assessed as H2O2-induced bacterial death by measuring fold reduction in survival rate at 1 uM preincubated for 24 hrs followed by H2O2 addition measured after 30 mins by serial dilution method
In short: (§3)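 Strain grown in TSB at 37 °C for 24 h with or without 1 μM compound, or with NAC. Cells washed in PBS and set at 4×10^6 CFU per 250 μL. H2O2 added to 1.5% final, then incubated 30 min at 37 °C with shaking at 250 rpm. Reaction quenched with 1000 U/mL catalase; survivors counted by serial dilution CFU on TSA/TSB.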

[22] = system: Staphylococcus aureus subsp. aureus MW2; assay: Inhibition of CrtN in Staphylococcus aureus USA400 MW2 assessed as H2O2-induced bacterial death by measuring fold reduction in survival rate at 1 uM preincubated for 24 hrs followed by H2O2 addition measured after 30 mins by serial dilution method; in short: as §3
[23] = system: Staphylococcus aureus LAC; assay: Inhibition of CrtN in Staphylococcus aureus USA300 LAC assessed as bacterial death by measuring survival rate measured after 6 hrs by serial dilution method (reference value: 12%)
In short: (§4)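 Overnight cultures in PBS (1×10^7 CFU/mL) mixed 1:9 with healthy-volunteer human whole blood (1×10^6 CFU/mL final). Held 6 h at 37 °C; surviving CFU counted by serial dilution plating on TSA/TSB.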

[24] = system: Staphylococcus aureus subsp. aureus MW2; assay: Inhibition of CrtN in Staphylococcus aureus USA400 MW2 assessed as bacterial death by measuring survival rate measured after 6 hrs by serial dilution method (reference value: 20.67%); in short: as §4
[25] = system: Staphylococcus aureus LAC; assay: Inhibition of CrtN in Staphylococcus aureus USA300 LAC assessed as H2O2-induced bacterial death by measuring survival rate at 1 uM preincubated for 24 hrs followed by H2O2 addition measured after 30 mins by serial dilution method (reference value: 24%)
[26] = system: Staphylococcus aureus subsp. aureus MW2; assay: Inhibition of CrtN in Staphylococcus aureus USA400 MW2 assessed as H2O2-induced bacterial death by measuring survival rate at 1 uM preincubated for 24 hrs followed by H2O2 addition measured after 30 mins by serial dilution method (reference value: 26.3%)

Compound	solubility [1] [mg/mL]	also measured
CC(=O)O.CN(C/C=C/c1ccc(-c2ccccc2)cc1)Cc1ccc2c(c1)CCO2	4.7	–
CC(O)C(=O)O.CN(C/C=C/c1ccc(-c2ccccc2)cc1)Cc1ccc2c(c1)CCO2	6.2	–
CN(C/C=C/c1ccc(-c2ccccc2)cc1)Cc1ccc2c(c1)CCO2.O=C(O)/C=C\C(=O)O	1.2	–
CN(C/C=C/C=C/c1ccc(-c2ccccc2)cc1)Cc1ccc2c(c1)OCCC2.O=C(O)C(F)(F)F	1.7	–
COc1ccc(/C=C/CN(C)Cc2ccc3c(c2)CCCCC3)cc1.Cl	1.4 to 4.1	–
CN(C/C=C/C=C/c1ccc(-c2ccccc2)cc1)Cc1ccc2c(c1)OCCC2.O=P(O)(O)O	12.9	–
CN(C/C=C/c1ccc(C(F)F)cc1)Cc1ccc2c(c1)OCCC2.Cl	16.3	–
CN(C/C=C/c1ccc(-c2ccccc2)cc1)Cc1ccc2c(c1)CCO2.O=S(=O)(O)O	1.8	–
CC(=O)O.CN(C/C=C/C=C/c1ccc(-c2ccccc2)cc1)Cc1ccc2c(c1)OCCC2	4.1	–
CN(C/C=C/c1ccc(C(F)(F)F)cc1F)Cc1ccc2c(c1)CCO2.Cl	16.3	–
CN(C/C=C/C=C/c1ccc(-c2ccccc2)cc1)Cc1ccc2c(c1)OCCC2.O=C(O)CCC(=O)O	2.3	–
COc1ccc(/C=C/CN(C)Cc2ccc3c(c2)CCCC3)cc1.Cl	0.9	–
CN(C/C=C/c1ccc(C(F)(F)F)cc1)Cc1ccc2c(c1)OCCC2.Cl	13.2	–
CN(C/C=C/c1ccc(-c2ccccc2)cc1)Cc1ccc2c(c1)CCO2.Cl	4.4	growth inhibition (GI) [2]: Non-Toxic; growth inhibition (GI) [3]: Non-Toxic; growth inhibition (GI) [4]: Non-Toxic; growth inhibition (GI) [5]: Non-Toxic; Tmax [6]: 4.98 min; half-life [7]: 2.27 h; half-life [8]: 1.7 h; Tmax [9]: 2 h; Cmax [10]: 2.04 µg/mL; Cmax [11]: 0.0418 µg/mL; AUC(0-t) at 24 h [12]: 1.33 µg·h/mL; AUC(0-t) at 24 h [13]: 0.156 µg·h/mL; AUC(0-inf) [14]: 1.36 µg·h/mL; AUC(0-inf) [15]: 0.177 µg·h/mL; MRT last at 24 h [16]: 0.9 h; MRT last at 24 h [17]: 2.61 h; MRT inf [18]: 1.13 h; MRT inf [19]: 3.28 h; bioavailability [20]: 6.5%
CN(C/C=C/c1ccc(Br)cc1)Cc1ccc2c(c1)CCCC2.Cl	2	–
CN(C/C=C/c1ccc(Br)cc1)Cc1ccc2c(c1)CCCCC2.Cl	0.6	–
CN(C/C=C/c1ccc(-c2ccccc2)cc1)Cc1ccc2c(c1)CCO2	–	fold change (FC) [21]: 10; fold change (FC) [22]: 10; Survival [23]: 0.12%; Survival [24]: 0.2%
CN(C/C=C/C=C/c1ccc(-c2ccccc2)cc1)Cc1ccc2c(c1)OCCC2	–	fold change (FC) [21]: 10; fold change (FC) [22]: 10; Survival [23]: 0.23%; Survival [24]: 0.53%
CN(C/C=C/C=C/c1ccc(-c2ccccc2)cc1)Cc1ccc2c(c1)OCCC2.O=C(O)CC(O)(CC(=O)O)C(=O)O	1.6	–
CN(C/C=C/c1ccc(C(F)(F)F)cc1)Cc1ccc2c(c1)CCCCC2.Cl	2.6	–
CN(C/C=C/c1ccc(-c2ccccc2)cc1)Cc1ccc2c(c1)CCO2.O=C(O)CCC(=O)O	3.3	–

Compound	solubility [1] [mg/mL]	also measured
CCOc1ccc(/C=C/CN(C)Cc2ccc3c(c2)CCO3)cc1.Cl	11.6	–
CN(C/C=C/c1ccc(C(F)(F)F)cc1)Cc1ccc2c(c1)CCO2.Cl	14.6	–
CN(C/C=C/C=C/c1ccc(-c2ccccc2)cc1)Cc1ccc2c(c1)OCCC2.O=S(=O)(O)O	1.1	–
CN(C/C=C/C=C/c1ccc(-c2ccccc2)cc1)Cc1ccc2c(c1)OCCC2.O=C(O)/C=C\C(=O)O	1.3	–
CN(C/C=C/c1ccc(Cl)cc1)Cc1ccc2c(c1)CCCC2.Cl	1.9	–
CN(C/C=C/c1ccc(Cl)cc1)Cc1ccc2c(c1)CCCCC2.Cl	1.2	–
CN(C/C=C/c1ccc(C(F)(F)F)cc1F)Cc1ccc2c(c1)OCCC2.Cl	15.2	–
CN(C/C=C/C=C/c1ccc(-c2ccccc2)cc1)Cc1ccc2c(c1)OCCC2.Cl	3.8	growth inhibition (GI) [2]: Non-Toxic; growth inhibition (GI) [3]: Non-Toxic; growth inhibition (GI) [4]: Non-Toxic; growth inhibition (GI) [5]: Non-Toxic
CN(C/C=C/c1ccc(-c2ccccc2)cc1)Cc1ccc2c(c1)CCO2.O=C(O)CC(O)(CC(=O)O)C(=O)O	2.3	–
Br.CN(C/C=C/c1ccc(-c2ccccc2)cc1)Cc1ccc2c(c1)CCO2	2.2	–
CC(=O)N[C@@H](CS)C(=O)O	–	Survival [25]: 54.7%; Survival [26]: 57%
CN(C/C=C/c1ccc(-c2ccccc2)cc1)Cc1ccc2c(c1)CCO2.O=C(O)C(O)C(O)C(=O)O	5.7	–
CN(C/C=C/c1ccc(-c2ccccc2)cc1)Cc1ccc2c(c1)CCO2.O=P(O)(O)O	16.2	–
CC(O)C(=O)O.CN(C/C=C/C=C/c1ccc(-c2ccccc2)cc1)Cc1ccc2c(c1)OCCC2	6.5	–
CN(C/C=C/C=C/c1ccc(-c2ccccc2)cc1)Cc1ccc2c(c1)OCCC2.O=C(O)C(O)C(O)C(=O)O	4.6	–
CCOc1ccc(/C=C/CN(C)Cc2ccc3c(c2)OCCC3)cc1.Cl	10.2	–
Br.CN(C/C=C/C=C/c1ccc(-c2ccccc2)cc1)Cc1ccc2c(c1)OCCC2	2.8	–
CN(C/C=C/c1ccc(C(F)(F)F)cc1)Cc1ccc2c(c1)CCCC2.Cl	0.7	–
CN(C/C=C/c1ccc(Cl)cc1)Cc1ccc2c(c1)OCCC2.Cl	11.5	–
CN(C/C=C/c1ccc(-c2ccccc2)cc1)Cc1ccc2c(c1)CCO2.O=C(O)C(F)(F)F	1.5	–
